From ChEMBL document CHEMBL1152210, “Synthesis and biological evaluation of alkoxycoumarins as novel nematicidal constituents” (Bioorg Med Chem Lett, 2008)
Calls of active or inactive are those of the source. The rule behind the calls is not given here.

Experiments:
[1] = system: Bursaphelenchus xylophilus; assay: Nematicidal activity against Bursaphelenchus xylophilus measured per cotton ball after 4 days by serial dilution method; format: functional
Summary of the method: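 Cotton ball (5 mm), loaded with test compound or solvent and vacuum-dried, set on 4-day Botrytis cinerea mycelia grown on Czapek-Dox agar at 21 °C. 100 µl B. xylophilus suspension (ca. 15,000/ml in distilled water) injected into the ball; dish held at 26 °C for 4 days. Mycelial consumption scored; MED is the lowest active dose by serial dilution, top dose 160 µg/ball. Survival confirmed by methylene blue staining.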

[2] = system: Artemia salina; assay: Toxicity in Artemia salina after 24 hrs by serial dilution method; format: organism-based; details: in vivo
[3] = system: Oryzias latipes; assay: Toxicity in Oryzias latipes after 24 hrs by serial dilution method; format: organism-based; details: in vivo

SMILES: COc1cccc2ccc(=O)oc12
- MED [1]: 80 µg
- LC50 [2]: > 80 ppm
- LC100 [2]: > 80 ppm
- LC50 [3]: 100 ppm
- LC100 [3]: > 100 ppm

SMILES: O=C(O)/C=C/c1ccccc1O
- Activity [1]: inactive

SMILES: COc1cc2ccccc2oc1=O
- MED [1]: 80 µg
- LC50 [2]: > 80 ppm
- LC100 [2]: > 80 ppm
- LC50 [3]: > 100 ppm
- LC100 [3]: > 100 ppm

SMILES: CCCCCCCCCCCc1cccc(O)c1
- MED [1]: 5 µg
- LC50 [2]: 1 ppm
- LC100 [2]: 1.3 ppm
- LC50 [3]: 3.8 ppm
- LC100 [3]: 5 ppm

SMILES: O=c1ccc2c(O)cccc2o1
- Activity [1]: inactive

SMILES: CCCCOc1cccc2oc(=O)ccc12
- MED [1]: 40 µg

SMILES: C=CCOc1cccc2oc(=O)ccc12
- Activity [1]: inactive

SMILES: COc1cc(=O)oc2ccccc12
- Activity [1]: inactive
- LC50 [2]: 60 ppm
- LC100 [2]: > 80 ppm
- LC50 [3]: 75 ppm
- LC100 [3]: 100 ppm

SMILES: COc1cc(OC)c2ccc(=O)oc2c1 [CITROPTEN]
- MED [1]: 20 µg

SMILES: O=c1ccc2c(OCc3ccccc3)cccc2o1
- MED [1]: 80 µg

SMILES: CCCOc1cccc2oc(=O)ccc12
- MED [1]: 20 µg

SMILES: C/C1=C\C[C@@H]2C[C@@H](C[C@]3(CC[C@H](C)[C@@H](C)O3)O2)OC(=O)[C@@H]2CC[C@@H](O)[C@H]3OC/C(=C\C=C\[C@H](C)C1)[C@]32O [MILBEMECTIN]
- MED [1]: 0.6 µg
- LC50 [2]: 0.1 ppm
- LC100 [2]: 0.6 ppm
- LC50 [3]: 0.06 ppm
- LC100 [3]: 0.25 ppm

SMILES: COc1ccc2ccc(=O)oc2c1 [HERNIARIN]
- MED [1]: 40 µg
- LC100 [2]: 80 ppm
- LC100 [3]: 75 ppm

SMILES: CCOc1cccc2oc(=O)ccc12
- MED [1]: 10 µg
- LC50 [2]: > 80 ppm
- LC100 [2]: > 80 ppm
- LC50 [3]: 75 ppm
- LC100 [3]: 100 ppm

SMILES: CCCCCCCCOc1cccc2oc(=O)ccc12
- MED [1]: 40 µg

SMILES: COc1ccc2oc(=O)ccc2c1
- MED [1]: 80 µg
- LC50 [2]: > 80 ppm
- LC100 [2]: > 80 ppm
- LC50 [3]: 75 ppm
- LC100 [3]: 100 ppm

SMILES: O=c1ccc2ccccc2o1 [COUMARIN]
- MED [1]: 80 µg
- LC50 [2]: > 80 ppm
- LC100 [2]: > 80 ppm
- LC50 [3]: 38 ppm
- LC100 [3]: 50 ppm

SMILES: COc1cccc2oc(=O)ccc12
- MED [1]: 20 µg
- LC50 [2]: 30 ppm
- LC100 [2]: 20 ppm
- LC50 [3]: 38 ppm
- LC100 [3]: 50 ppm

SMILES: CCCCCCCCCc1cccc(O)c1
- MED [1]: 2.5 µg
- LC50 [2]: 0.6 ppm
- LC100 [2]: 1.3 ppm
- LC50 [3]: 7.5 ppm
- LC100 [3]: 10 ppm

SMILES: CCCCCOc1cccc2oc(=O)ccc12
- MED [1]: 40 µg
